# Measurements published in ChEMBL document CHEMBL1145089, “Development of water-soluble prodrugs of the HIV-1 protease inhibitor KNI-727: importance of the conversion time for higher gastrointestinal absorption of prodrugs based on spontaneous chemical cleavage” (J Med Chem, 2003).
# Assays:
# [1] = In vitro half life at pH 7.4 and 37 degrees C; type: ADME; settings: buffer
# How it was run: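 Prodrug, added as 0.5 mM DMSO stock (10 μL into 1 mL), incubated in PBS pH 7.4 at 37 °C. Release of parent drug followed by RP-HPLC. t1/2 is the time to 50% release of parent drug. Means ± SEM of three experiments.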
# [2] = T max was determined; type: ADME
# How it was run: (§1)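 Male Sprague–Dawley rats (240–300 g, n = 5 or 3), fasted overnight, given the agent intraduodenally via duodenal cannula at a dose equivalent to 10 mg/kg parent drug, in 50% PEG (8000) or saline, 1 mL/kg. Arterial blood taken at 5 min–8 h. Plasma was ethyl acetate extracted and the parent drug quantified by RP-HPLC (UV 202 nm). Cmax/Tmax from mean profiles; AUC0–8 by linear trapezoidal rule.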
# [3] = Bioavailability; type: ADME, organism-based; settings: eutheria, in vivo
# How it was run: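 Rat intraduodenal dosing (dose equivalent to 10 mg/kg parent drug, 50% PEG or saline, 1 mL/kg). Plasma parent drug measured by RP-HPLC over 8 h. Bioavailability is the ratio of mean AUC0–8 (×10) against intravenous parent drug at 1 mg/kg in ethanol cosolvent via femoral vein (n = 2).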
# [4] = C max was determined; type: ADME, organism-based; settings: in vivo; how it was run: as §1
# [5] = Area under curve (AUC) was determined; type: ADME; set-up: concentration or dose not given beside the values; how it was run: as §1
half-life [1] [min],Tmax [2] [min],bioavailability [3] [%],Cmax [4] [ng/mL],AUC [5] [ng·h/mL],SMILES
12.7,240,17.5,650,3980,Cc1cccc(C)c1OCC(=O)N[C@@H](Cc1ccccc1)[C@H](OC(=O)CCC(=O)NCCN)C(=O)N1CSC(C)(C)[C@H]1C(=O)NC(C)(C)C.Cl
1240,60,9.4,460,2130,Cc1cccc(C)c1OCC(=O)N[C@@H](Cc1ccccc1)[C@H](OC(=O)CCCC(=O)NCCN)C(=O)N1CSC(C)(C)[C@H]1C(=O)NC(C)(C)C.Cl
7.9,15,16.1,840,3650,Cc1cccc(C)c1OCC(=O)N[C@@H](Cc1ccccc1)[C@H](OC(=O)CCC(=O)NCCN1CCCC1)C(=O)N1CSC(C)(C)[C@H]1C(=O)NC(C)(C)C.Cl
2060,30,5.4,480,1230,Cc1cccc(C)c1OCC(=O)N[C@@H](Cc1ccccc1)[C@H](OC(=O)CCCC(=O)NCCN1CCOCC1)C(=O)N1CSC(C)(C)[C@H]1C(=O)NC(C)(C)C.Cl
922,,,,,CCCNC(=O)CCC(=O)O[C@H](C(=O)N1CSC(C)(C)[C@H]1C(=O)NC(C)(C)C)[C@H](Cc1ccccc1)NC(=O)COc1c(C)cccc1C
3.6,,,,,Cc1cccc(C)c1OCC(=O)N[C@@H](Cc1ccccc1)[C@H](OC(=O)CCC(=O)NCCN1CCCCC1)C(=O)N1CSC(C)(C)[C@H]1C(=O)NC(C)(C)C.Cl
79.5,30,6.9,410,1570,Cc1cccc(C)c1OCC(=O)N[C@@H](Cc1ccccc1)[C@H](OC(=O)CCC(=O)NCCCN1CCOCC1)C(=O)N1CSC(C)(C)[C@H]1C(=O)NC(C)(C)C.Cl

# Second part, the compound before the results:
SMILES,half-life [1] [min],Tmax [2] [min],bioavailability [3] [%],Cmax [4] [ng/mL],AUC [5] [ng·h/mL]
Cc1cccc(C)c1OCC(=O)N[C@@H](Cc1ccccc1)[C@H](OC(=O)CCC(=O)NCc1ccccn1)C(=O)N1CSC(C)(C)[C@H]1C(=O)NC(C)(C)C.Cl,48.5,,,,
Cc1cccc(C)c1OCC(=O)N[C@@H](Cc1ccccc1)[C@H](OC(=O)CCC(=O)NCc1cccnc1)C(=O)N1CSC(C)(C)[C@H]1C(=O)NC(C)(C)C.Cl,35.4,30,26.4,1370,6000
Cc1cccc(C)c1OCC(=O)N[C@@H](Cc1ccccc1)[C@H](OC(=O)CCC(=O)NCCN1CCOCC1)C(=O)N1CSC(C)(C)[C@H]1C(=O)NC(C)(C)C.Cl,40.3,30,23.1,1890,5250
Cc1cccc(C)c1OCC(=O)N[C@@H](Cc1ccccc1)[C@H](O)C(=O)N1CSC(C)(C)[C@H]1C(=O)NC(C)(C)C,,5,15.8,1230,3580
Cc1cccc(C)c1OCC(=O)N[C@@H](Cc1ccccc1)[C@H](OC(=O)CCC(=O)NCc1ccncc1)C(=O)N1CSC(C)(C)[C@H]1C(=O)NC(C)(C)C.Cl,34.9,30,29,1620,6570
